Experimental data as given in ChEMBL document CHEMBL3286187, “Synthesis, antibacterial and antitubercular activities of benzimidazole bearing substituted 2-pyridone motifs” (Eur J Med Chem, 2014).
In brackets after ≈: the same amount, converted by molar mass.

Assays:
[1] = system: Staphylococcus aureus; experiment: Antimicrobial activity against Staphylococcus aureus MTCC-96 after 24 hrs by broth dilution method; assay type: functional; settings: MTCC-96, 24 h
Method in brief: (§1)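 NCCLS broth dilution in Mueller Hinton broth with 2% DMSO as vehicle. Primary screen at 1000, 500 and 250 µg/mL; actives retested at 200 to 6.25 µg/mL. Inoculum 10⁶ CFU/mL, set by turbidity. Incubated 24 h at 37 °C; growth read visually and spectrophotometrically. MIC is the lowest concentration arresting growth. Chloramphenicol was the positive control; DMSO and water were negative controls.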

[2] = system: Streptococcus pyogenes; experiment: Antimicrobial activity against Streptococcus pyogenes MTCC-442 after 24 hrs by broth dilution method; assay type: functional; settings: MTCC-442, 24 h; method in brief: as §1
[3] = system: Pseudomonas aeruginosa; experiment: Antimicrobial activity against Pseudomonas aeruginosa MTCC-1688 after 24 hrs by broth dilution method; assay type: functional; settings: MTCC-1688, 24 h; method in brief: as §1
[4] = system: Mycobacterium tuberculosis; experiment: Antitubercular activity against Mycobacterium tuberculosis H37Rv ATCC 27294 after 5 to 8 days by BACTEC 12B method; assay type: functional
[5] = system: Escherichia coli; experiment: Antimicrobial activity against Escherichia coli MTCC-443 after 24 hrs by broth dilution method; assay type: functional; settings: MTCC-443, 24 h; method in brief: as §1
[6] = system: Vero; experiment: Cytotoxicity against african green monkey Vero cells after 72 hrs by MTS-PMS method; assay type: cell-based; settings: Chlorocebus sabaeus
Method in brief: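 Vero cells in DMEM with 10% FBS at 37 °C, 5% CO2, diluted to 10^6 cells/mL. Threefold serial dilutions gave final […] to 0.12 µg/mL with 1% DMSO. Incubated 72 h, washed with HBSS, then MTS-PMS (100:20) added for 3 h; absorbance read at 490 nm. Triplicate wells, assay repeated three times. Controls set as 100% viability; IC50 taken as 50% growth inhibition.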

[7] = system: Staphylococcus aureus; experiment: Antimicrobial activity against methicillin-resistant Staphylococcus aureus ATCC 43300 after 24 hrs by broth dilution method; assay type: functional; settings: ATCC 43300, 24 h
Method in brief: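 Broth dilution per NCCLS in Mueller Hinton broth; compounds in 2% DMSO, 1000 µg/mL stock; primary screen 1000, 500, 250 µg/mL, then secondary dilutions 200 to 6.25 µg/mL. Inoculum 10⁶ CFU/mL by turbidity; 24 h at 37 °C, growth read visually and spectrophotometrically. MIC = lowest concentration arresting growth. DMSO/water negative control; chloramphenicol positive control.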

[8] = system: Staphylococcus aureus; experiment: Ratio of chloramphenicol MIC to compound MIC for methicillin-resistant Staphylococcus aureus ATCC 43300 after 24 hrs by broth dilution method; assay type: functional
[9] = system: Staphylococcus aureus; experiment: Ratio of ciprofloxacin MIC to compound MIC for methicillin-resistant Staphylococcus aureus ATCC 43300 after 24 hrs by broth dilution method; assay type: functional

Structure (SMILES) | MIC [1] | MIC [2] | MIC [3] | MIC [4] | MIC [5] | IC50 [6] | MIC [7] | Ratio [8] | Ratio [9]
C/C(=N\NC(=O)CC#N)c1nc2ccccc2[nH]1 | 1000 µg/mL (≈ 4150 µM) | 1000 µg/mL (≈ 4150 µM) | > 1000 µg/mL | > 39.4 µg/mL | > 1000 µg/mL |  |  |  | 
C/C(=N\n1c(N)c(C#N)c(-c2ccc([N+](=O)[O-])cc2)c(C#N)c1=O)c1nc2ccccc2[nH]1 | 500 µg/mL (≈ 1140 µM) | 500 µg/mL (≈ 1140 µM) | 500 µg/mL (≈ 1140 µM) | > 39.4 µg/mL | 500 µg/mL (≈ 1140 µM) |  |  |  | 
C/C(=N\n1c(/N=C/c2ccccc2)c(C#N)c(-c2ccc([N+](=O)[O-])cc2)c(C#N)c1=O)c1nc2ccccc2[nH]1 | 500 µg/mL (≈ 950 µM) | 500 µg/mL (≈ 950 µM) | 500 µg/mL (≈ 950 µM) | 35.2 µg/mL (≈ 66.9 µM) | 500 µg/mL (≈ 950 µM) | 17.6 µg/mL (≈ 33.4 µM) |  |  | 
C/C(=N\n1c(/N=C/c2ccccc2O)c(C#N)c(-c2ccc([N+](=O)[O-])cc2)c(C#N)c1=O)c1nc2ccccc2[nH]1 | 500 µg/mL (≈ 922 µM) | 250 µg/mL (≈ 461 µM) | 500 µg/mL (≈ 922 µM) | 31.6 µg/mL (≈ 58.3 µM) | 500 µg/mL (≈ 922 µM) | 19.8 µg/mL (≈ 36.6 µM) |  |  | 
C/C(=N\n1c(/N=C/c2cccc(O)c2)c(C#N)c(-c2ccc([N+](=O)[O-])cc2)c(C#N)c1=O)c1nc2ccccc2[nH]1 | 100 µg/mL (≈ 184 µM) | 500 µg/mL (≈ 922 µM) | 250 µg/mL (≈ 461 µM) | 30.2 µg/mL (≈ 55.6 µM) | 500 µg/mL (≈ 922 µM) | 17 µg/mL (≈ 31.3 µM) |  |  | 
C/C(=N\n1c(/N=C/c2ccc(O)cc2)c(C#N)c(-c2ccc([N+](=O)[O-])cc2)c(C#N)c1=O)c1nc2ccccc2[nH]1 | 500 µg/mL (≈ 922 µM) | 250 µg/mL (≈ 461 µM) | 500 µg/mL (≈ 922 µM) | 30.9 µg/mL (≈ 56.9 µM) | 250 µg/mL (≈ 461 µM) | 13.7 µg/mL (≈ 25.3 µM) |  |  | 
C/C(=N\n1c(/N=C/c2cccc(F)c2)c(C#N)c(-c2ccc([N+](=O)[O-])cc2)c(C#N)c1=O)c1nc2ccccc2[nH]1 | 100 µg/mL (≈ 184 µM) | 125 µg/mL (≈ 230 µM) | 250 µg/mL (≈ 459 µM) | 25.4 µg/mL (≈ 46.6 µM) | 100 µg/mL (≈ 184 µM) | 23.6 µg/mL (≈ 43.4 µM) |  |  | 
C/C(=N\n1c(/N=C/c2ccc(F)cc2)c(C#N)c(-c2ccc([N+](=O)[O-])cc2)c(C#N)c1=O)c1nc2ccccc2[nH]1 | 250 µg/mL (≈ 459 µM) | 100 µg/mL (≈ 184 µM) | 250 µg/mL (≈ 459 µM) | 27.1 µg/mL (≈ 49.8 µM) | 250 µg/mL (≈ 459 µM) | 24.8 µg/mL (≈ 45.5 µM) |  |  | 
C/C(=N\n1c(/N=C/c2ccccc2Cl)c(C#N)c(-c2ccc([N+](=O)[O-])cc2)c(C#N)c1=O)c1nc2ccccc2[nH]1 | 50 µg/mL (≈ 89.1 µM) | 62.5 µg/mL (≈ 111 µM) | 125 µg/mL (≈ 223 µM) | 2.65 µg/mL (≈ 4.72 µM) | 100 µg/mL (≈ 178 µM) | > 39.4 µg/mL |  |  | 
C/C(=N\n1c(/N=C/c2cccc(Cl)c2)c(C#N)c(-c2ccc([N+](=O)[O-])cc2)c(C#N)c1=O)c1nc2ccccc2[nH]1 | 25 µg/mL (≈ 44.6 µM) | 50 µg/mL (≈ 89.1 µM) | 62.5 µg/mL (≈ 111 µM) | 0.85 µg/mL (≈ 1.52 µM) | 50 µg/mL (≈ 89.1 µM) | > 39.4 µg/mL | > 50 µg/mL |  | 
C/C(=N\n1c(/N=C/c2ccc(Cl)cc2)c(C#N)c(-c2ccc([N+](=O)[O-])cc2)c(C#N)c1=O)c1nc2ccccc2[nH]1 | 62.5 µg/mL (≈ 111 µM) | 50 µg/mL (≈ 89.1 µM) | 100 µg/mL (≈ 178 µM) | 1.79 µg/mL (≈ 3.19 µM) | 100 µg/mL (≈ 178 µM) | > 39.4 µg/mL |  |  | 
C/C(=N\n1c(/N=C/c2ccccc2C)c(C#N)c(-c2ccc([N+](=O)[O-])cc2)c(C#N)c1=O)c1nc2ccccc2[nH]1 | 125 µg/mL (≈ 231 µM) | 100 µg/mL (≈ 185 µM) | 250 µg/mL (≈ 462 µM) | 9.17 µg/mL (≈ 17 µM) | 250 µg/mL (≈ 462 µM) | 34.5 µg/mL (≈ 63.9 µM) |  |  | 
C/C(=N\n1c(/N=C/c2cccc(C)c2)c(C#N)c(-c2ccc([N+](=O)[O-])cc2)c(C#N)c1=O)c1nc2ccccc2[nH]1 | 100 µg/mL (≈ 185 µM) | 100 µg/mL (≈ 185 µM) | 100 µg/mL (≈ 185 µM) | 2.07 µg/mL (≈ 3.83 µM) | 100 µg/mL (≈ 185 µM) | > 39.4 µg/mL |  |  | 
C/C(=N\n1c(/N=C/c2ccc(C)cc2)c(C#N)c(-c2ccc([N+](=O)[O-])cc2)c(C#N)c1=O)c1nc2ccccc2[nH]1 | 250 µg/mL (≈ 462 µM) | 125 µg/mL (≈ 231 µM) | 250 µg/mL (≈ 462 µM) | 6.28 µg/mL (≈ 11.6 µM) | 250 µg/mL (≈ 462 µM) | > 39.4 µg/mL |  |  | 
COc1cccc(/C=N/c2c(C#N)c(-c3ccc([N+](=O)[O-])cc3)c(C#N)c(=O)n2/N=C(\C)c2nc3ccccc3[nH]2)c1 | 100 µg/mL (≈ 180 µM) | 250 µg/mL (≈ 449 µM) | 500 µg/mL (≈ 898 µM) | 18 µg/mL (≈ 32.3 µM) | 250 µg/mL (≈ 449 µM) | 24.2 µg/mL (≈ 43.5 µM) |  |  | 
COc1ccc(/C=N/c2c(C#N)c(-c3ccc([N+](=O)[O-])cc3)c(C#N)c(=O)n2/N=C(\C)c2nc3ccccc3[nH]2)cc1 | 250 µg/mL (≈ 449 µM) | 250 µg/mL (≈ 449 µM) | 500 µg/mL (≈ 898 µM) | 23.5 µg/mL (≈ 42.2 µM) | 500 µg/mL (≈ 898 µM) | 25.4 µg/mL (≈ 45.6 µM) |  |  | 
C/C(=N\n1c(/N=C/c2cccc([N+](=O)[O-])c2)c(C#N)c(-c2ccc([N+](=O)[O-])cc2)c(C#N)c1=O)c1nc2ccccc2[nH]1 | 250 µg/mL (≈ 437 µM) | 500 µg/mL (≈ 875 µM) | 500 µg/mL (≈ 875 µM) | 28.3 µg/mL (≈ 49.6 µM) | 250 µg/mL (≈ 437 µM) | 27.6 µg/mL (≈ 48.3 µM) |  |  | 
C/C(=N\n1c(/N=C/c2ccc([N+](=O)[O-])cc2)c(C#N)c(-c2ccc([N+](=O)[O-])cc2)c(C#N)c1=O)c1nc2ccccc2[nH]1 | 500 µg/mL (≈ 875 µM) | 500 µg/mL (≈ 875 µM) | 1000 µg/mL (≈ 1750 µM) | 32.2 µg/mL (≈ 56.4 µM) | 1000 µg/mL (≈ 1750 µM) | 16.1 µg/mL (≈ 28.1 µM) |  |  | 
C/C(=N\n1c(/N=C/c2cccc(Br)c2)c(C#N)c(-c2ccc([N+](=O)[O-])cc2)c(C#N)c1=O)c1nc2ccccc2[nH]1 | 12.5 µg/mL (≈ 20.6 µM) | 25 µg/mL (≈ 41.3 µM) | 25 µg/mL (≈ 41.3 µM) | 10.3 µg/mL (≈ 17 µM) | 25 µg/mL (≈ 41.3 µM) | > 39.4 µg/mL | 12.5 µg/mL (≈ 20.6 µM) | 4 | 2
C/C(=N\n1c(/N=C/c2ccc(Br)cc2)c(C#N)c(-c2ccc([N+](=O)[O-])cc2)c(C#N)c1=O)c1nc2ccccc2[nH]1 | 25 µg/mL (≈ 41.3 µM) | 50 µg/mL (≈ 82.6 µM) | 50 µg/mL (≈ 82.6 µM) | 13.8 µg/mL (≈ 22.8 µM) | 50 µg/mL (≈ 82.6 µM) | > 39.4 µg/mL | 6.25 µg/mL (≈ 10.3 µM) | 8 | 4
O=C(N[C@H](CO)[C@H](O)c1ccc([N+](=O)[O-])cc1)C(Cl)Cl [CHLORAMPHENICOL] | 50 µg/mL (≈ 155 µM) | 50 µg/mL (≈ 155 µM) | 50 µg/mL (≈ 155 µM) |  | 50 µg/mL (≈ 155 µM) |  | 50 µg/mL (≈ 155 µM) |  | 
O=C(O)c1cn(C2CC2)c2cc(N3CCNCC3)c(F)cc2c1=O [CIPROFLOXACIN] | 50 µg/mL (≈ 151 µM) | 50 µg/mL (≈ 151 µM) |  |  | 25 µg/mL (≈ 75.4 µM) |  |  |  | 
NNC(=O)c1ccncc1 [ISONIAZID] |  |  |  | 0.24 µg/mL (≈ 1.75 µM) |  |  |  |  | 
